System: HT-1080
Test: Antiproliferative activity against human HT1080 cells after 72 hrs by MTT assay
Type: functional, cell-based
Conditions: HT-1080, 72 h
Procedure, shortened: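 HT-1080 fibrosarcoma cells were grown in EME medium with 10% heat-inactivated FCS and 2 mM glutamine at 37 °C, 5% CO2. Cells were seeded at 2 × 10³ per well and left 24 h to attach. Samples were dissolved in DMSO/PBS, with final DMSO below 0.25%, and added at varying concentrations. After 2 h with MTT, formazan was extracted in DMSO and read at 550 nm. IC50 was taken from the mean of four wells.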

## C[C@H]1O[C@@H](O[C@@H]2C[C@H]3CC[C@@H]4[C@H](CC[C@]5(C)[C@@H](C6=CC(=O)OC6)CC[C@]45O)[C@@]3(C)[C@H](O)C2)C[C@@H](O)[C@@H]1O
  IC50: 1100 nM

## C[C@H]1O[C@@H](O[C@H]2CC[C@]3(C)[C@H]4CC[C@]5(C)[C@@H](C6=CC(=O)OC6)CC[C@]5(O)[C@@H]4CC[C@]3(O)C2)C[C@@H](O)[C@@H]1O
  IC50: 93 nM

## CO[C@@H]1[C@@H](O)[C@H](O[C@@H]2[C@@H](C)O[C@@H](O[C@H]3CC[C@@]4(C)[C@H](CC[C@@H]5[C@@H]4CC[C@]4(C)[C@@H](C6=CC(=O)OC6)CC[C@]54O)C3)C[C@H]2OC)O[C@H](C)[C@H]1O[C@@H]1O[C@H](CO[C@@H]2O[C@H](CO)[C@@H](O)[C@H](O)[C@H]2O)[C@@H](O)[C@H](O)[C@H]1O
  IC50: 220 nM

## CC(=O)O[C@@H]1C[C@H](O[C@H]2CC[C@@]3(C)[C@H](CC[C@@H]4[C@@H]3CC[C@]3(C)[C@@H](C5=CC(=O)OC5)CC[C@]43O)C2)O[C@H](C)[C@H]1O[C@@H]1O[C@H](CO[C@@H]2O[C@H](CO)[C@@H](O)[C@H](O)[C@H]2O)[C@@H](O)[C@H](O)[C@H]1O
  IC50: 590 nM

## C[C@H]1O[C@@H](O[C@H]2CC[C@@]3(C)[C@H](CC[C@@H]4[C@@H]3CC[C@]3(C)[C@@H](C5=CC(=O)OC5)CC[C@]43O)C2)C[C@@H](O)[C@@H]1O[C@@H]1O[C@H](CO[C@@H]2O[C@H](CO)[C@@H](O)[C@H](O)[C@H]2O)[C@@H](O)[C@H](O)[C@H]1O
  IC50: 54 nM

## CO[C@@H]1[C@@H](O)[C@H](O[C@H]2CC[C@]3(C)[C@H]4CC[C@]5(C)[C@@H](C6=CC(=O)OC6)CC[C@]5(O)[C@@H]4CC[C@]3(O)C2)O[C@H](C)[C@H]1O[C@@H]1O[C@H](CO)[C@@H](O)[C@H](O)[C@H]1O
  IC50: 670 nM

## C[C@]12[C@H](CC[C@@H]3[C@@H]1CC[C@]1(C)[C@@H](C4=CC(=O)OC4)CC[C@]31O)C[C@@H](O)C[C@H]2O [ACOVENOSIGENIN A]
  IC50: 1200 nM

## C[C@H]1O[C@@H](O[C@H]2CC[C@]3(C)[C@H]4CC[C@]5(C)[C@@H](C6=CC(=O)OC6)CC[C@]5(O)[C@@H]4CC[C@]3(O)C2)C[C@@H](O)[C@@H]1O[C@@H]1O[C@H](CO)[C@@H](O)[C@H](O)[C@H]1O [CORCHORUSOSIDE C]
  IC50: 92 nM

## C[C@]12CC[C@H](O[C@@H]3O[C@H](CO[C@@H]4O[C@H](CO)[C@@H](O)[C@H](O)[C@H]4O)[C@@H](O)[C@H](O)[C@H]3O)C[C@H]1CC[C@@H]1[C@@H]2CC[C@]2(C)[C@@H](C3=CC(=O)OC3)CC[C@]12O [DIGITOXIGENIN GENTIOBIOSIDE]
  IC50: 1600 nM

## C[C@]12CC[C@H](O[C@@H]3O[C@H](CO)[C@@H](O)[C@H](O)[C@H]3O[C@@H]3O[C@H](CO)[C@@H](O)[C@H](O)[C@H]3O)C[C@H]1CC[C@@H]1[C@@H]2CC[C@]2(C)[C@@H](C3=CC(=O)OC3)CC[C@]12O [DIGITOXIGENIN SOPHOROSIDE]
  IC50: 460 nM

## C[C@]12CC[C@H](O)C[C@H]1CC[C@@H]1[C@@H]2CC[C@]2(C)[C@@H](C3=CC(=O)OC3)CC[C@]12O [DIGITOXIGENIN]
  IC50: 1500 nM

## COc1cccc2c1C(=O)c1c(O)c3c(c(O)c1C2=O)C[C@@](O)(C(=O)CO)C[C@@H]3O[C@H]1C[C@H](N)[C@H](O)[C@H](C)O1 [DOXORUBICIN]
  IC50: 59 nM

## CO[C@@H]1C[C@H](O[C@H]2CC[C@@]3(C)[C@H](CC[C@@H]4[C@@H]3CC[C@]3(C)[C@@H](C5=CC(=O)OC5)CC[C@]43O)C2)O[C@H](C)[C@H]1O[C@@H]1O[C@H](CO[C@@H]2O[C@H](CO)[C@@H](O)[C@H](O)[C@H]2O)[C@@H](O)[C@H](O)[C@H]1O [ECHUJIN]
  IC50: 55 nM

## O=c1[nH]cc(F)c(=O)[nH]1 [FLUOROURACIL]
  IC50: 3700 nM

## CO[C@@H]1C[C@H](O[C@H]2CC[C@]3(C)[C@H]4CC[C@]5(C)[C@@H](C6=CC(=O)OC6)CC[C@]5(O)[C@@H]4CC[C@]3(O)C2)O[C@H](C)[C@H]1O [PERIPLOCYMARIN]
  IC50: 96 nM

## C[C@]12CC[C@H](O[C@@H]3O[C@H](CO)[C@@H](O)[C@H](O)[C@H]3O)C[C@@]1(O)CC[C@@H]1[C@@H]2CC[C@]2(C)[C@@H](C3=CC(=O)OC3)CC[C@]12O [PERIPLOGENIN GLUCOSIDE]
  IC50: 160 nM

## C[C@]12CC[C@H](O)C[C@@]1(O)CC[C@@H]1[C@@H]2CC[C@]2(C)[C@@H](C3=CC(=O)OC3)CC[C@]12O [PERIPLOGENIN]
  IC50: 810 nM

## CC(=O)O[C@H]1C[C@]2(O)[C@@H]3CC[C@@H]4C[C@@H](O[C@H]5C[C@@H](O)[C@H](O[C@@H]6O[C@H](CO)[C@@H](O)[C@H](O)[C@H]6O)[C@@H](C)O5)CC[C@]4(C)[C@H]3CC[C@]2(C)[C@H]1C1=CC(=O)OC1 [SUBALPINOSIDE]
  IC50: 180 nM
